Hits are enriched below; roughly 2.2% of the tested compounds scored in any of these assays.
dFosB activator – mouse delta FosB homodimer activation; purified delta FosB, TAMRA-CDK5 oligo fluorescence polarization; percent of positive-control signal above neutral wells; 0.99% of 340,000 active; P13346; activation, % at 25 µM;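 active = mean activation above about 17%, with every replicate also reaching it, limit read from the data, passing the limit was not always enough; inconclusive = only one of the two conditions met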
Target sequence (P13346 whole entry, looked up): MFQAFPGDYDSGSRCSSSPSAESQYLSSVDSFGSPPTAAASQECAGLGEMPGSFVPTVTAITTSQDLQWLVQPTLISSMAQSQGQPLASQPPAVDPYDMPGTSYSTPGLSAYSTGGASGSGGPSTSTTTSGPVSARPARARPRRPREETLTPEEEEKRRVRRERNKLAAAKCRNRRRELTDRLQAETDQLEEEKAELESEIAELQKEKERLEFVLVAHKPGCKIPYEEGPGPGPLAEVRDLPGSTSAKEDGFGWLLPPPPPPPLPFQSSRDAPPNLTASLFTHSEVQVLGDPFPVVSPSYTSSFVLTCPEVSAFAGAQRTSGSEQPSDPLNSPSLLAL
S100A4 inh HTS – blocks human S100A4 binding to myosin IIA peptide; AID 652163; 0.14% of 360,000 active; inhibition, % at 10.7 µM; P26447; S100A4/TAMRA-MyoIIA peptide fluorescence polarization;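 active = mean inhibition of at least 70% across replicates, with every replicate also reaching that level; inconclusive = mean inhibition reaches 70% but some replicates fall short; inactive = mean inhibition below 70%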
Target sequence (P26447 whole entry, looked up): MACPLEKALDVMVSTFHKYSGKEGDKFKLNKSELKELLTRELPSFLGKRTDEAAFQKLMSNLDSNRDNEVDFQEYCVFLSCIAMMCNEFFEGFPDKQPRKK
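Compound dosing: one dose per compound; test system: human S100A4 monomer with TAMRA-labelled myosin IIA peptide; probe or stimulus: TAMRA-labelled myosin IIA heavy-chain peptide probe, 5 nM; medium: HEPES buffer with Ca2+, pH 7.2; schedule: 5 min incubation before reading; benchmarks: neutral control DMSO, positive control TFP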
FGF22 binding – FGF22 (human) thermal shift binding; AID 651658; recombinant FGF22 thermal shift, SYPRO orange fluorescence; percent of sucrose octasulfate shift, DMSO zero; Q9HCT0; 1.5% of 340,000 active; activity (Tm shift, normalised), % at 9.99 µM;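 active = mean Tm shift, scaled 0 neutral to 100 positive control, at about 1.3% or above, every replicate too, limit read from the data; inconclusive = no clear call, values can overlap the other calls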
Target sequence (Q9HCT0 whole entry, looked up): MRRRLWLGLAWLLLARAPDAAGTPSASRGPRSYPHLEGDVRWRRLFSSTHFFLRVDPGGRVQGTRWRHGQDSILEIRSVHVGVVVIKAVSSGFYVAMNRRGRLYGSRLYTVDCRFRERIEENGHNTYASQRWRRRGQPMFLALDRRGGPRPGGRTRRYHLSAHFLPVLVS
F508del corr – CFTR F508del correction in bronchial cells. CFBE cells, YFP halide quenching; stimulated with forskolin plus potentiator P3; % fluorescence drop versus neutral controls. AID 720511. activity (quench increase), % at 7.58 µM. 0.36% of 350,000 active;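 active = mean added fluorescence quench of at least 8% versus neutral control, with both replicates also reaching 8%; inconclusive = only one of the mean or replicate conditions met; inactive = mean below 8% and not both replicates reaching 8%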;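 note: cells transiently co-express mutant CFTR-F508del with the halide-sensitive YFP; corrector assay measuring rescue of mutant channel to the surface after 24 h compound exposure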
Numbers without * were called inactive; ? = inconclusive; . = not tested or not shown; ! = not confirmed by another sample.

SMILES	dFosB activator	S100A4 inh HTS	FGF22 binding	F508del corr
O=C(C[C@@H]1C=C[C@@H](NC(=O)NC2CCCCC2)[C@H](CO)O1)NCc1ccc(Cl)cc1	.	10	0	-1
CCCC1S/C(=N/N=C/c2ccco2)NC1=O (configuration not stated)	0	.	.	.
CN1/C(=C\C=C2/SC(=S)N(CC(=O)O)C2=O)C(C)(C)c2ccccc21	?	-84	0	16*
O=C(Cn1nnc(-c2ccccc2F)n1)NCCc1ccccc1	-13	0	0	-5
O=C(C[C@@H]1CC[C@H]2[C@@H](COC[C@H](O)CN2Cc2cc(F)ccc2F)O1)N[C@H]1CCN(Cc2ccccc2)C1	.	11	0	0
CCOC(=O)N1CCN(C(=O)CNC(=O)c2nn(-c3ccc(OC)cc3OC)c(=O)c3ccccc23)CC1	-21	0	0	-1
CSc1ccccc1NC(=O)COC(=O)CCC(=O)c1ccc(F)cc1	1	6	0	8.1*
CCn1ccnc1CN(C)Cc1cn(-c2ccccc2)nc1-c1ccc(OC)cc1F	-11	-4	45*	-1
C/C(=N\NC(=O)c1ccccc1OCc1ccc(F)cc1)c1ccccn1	-22	-8	0	0
CC(=O)Nc1ccc2c(c1)C(=O)N(C)[C@@H]1CC[C@@H](CC(=O)NCCCN3CCOCC3)O[C@@H]1CO2	.	12	.	-1
CNC(=O)CSc1nc2c([nH]c3ccccc32)c(=O)n1CCOC	0	4	44*	2
COc1ccc(OC)c(NC(=O)COC(=O)C2CCCCC2)c1	-2	-3	44*	0
COc1ccc2nc(NC(=O)CSc3nnnn3C)sc2c1	-2	-5	43*	-4
Cc1ccc(C(=O)OCC(=O)Nc2ccc(C(N)=O)cc2)s1	2	-5	0	1
COc1cc(NC(=O)COc2ccccc2)c(OC)cc1NC(C)=O	-7	-1	43*	1
Cc1ccsc1/C=N/NC(=O)c1c[nH]c2ccccc12	-8	.	.	.
Cc1nc(NCc2cccnc2)c2c3c(sc2n1)CCCC3	-4	3	0	12*
CCC(=O)Nc1ccc2c(c1)C(=O)N(C)C[C@H](OC)[C@@H](C)CN(C(=O)c1ccccn1)[C@@H](C)CO2	.	15	0	-5
Cc1cc(=O)[nH]c(CN2CCOCC2)n1	-8	-3	43*	.
COc1ccc(S(=O)(=O)N(C)C[C@@H]2Oc3ccc(NC(=O)NC4CCCCC4)cc3CC(=O)N([C@@H](C)CO)C[C@H]2C)cc1	.	-18	0	-1
O=C(NN1C(=O)/C(=C\c2cccnc2)SC1=S)C(c1ccccc1)c1ccccc1	-3	1	0	.
COc1ccc(CCCc2nnc(SCc3nc4ccccc4c(=O)[nH]3)n2C)cc1C	-10	13	43*	1
OC[C@H]1[C@H](c2ccc(-c3cccnc3)cc2)[C@@H]2CN(Cc3ccccn3)CCCCN12	.	.	.	2
Cc1ccc(S(=O)(=O)N(C)S(=O)(=O)c2ccc(C)cc2)cc1	-4	-1	0	-1
Cc1ccc(CN2CCN(Cc3ccc(OC(C)C)cc3)CC2CCO)o1 (configuration not stated)	-2	-5	0	1
SMILES	dFosB activator	S100A4 inh HTS	FGF22 binding	F508del corr
OCC1CCCN(C2CCN(Cc3nc(Cc4cccc(C(F)(F)F)c4)no3)CC2)C1 (configuration not stated)	0	1	43*	1
C[C@@H]1CN([C@@H](C)CO)C(=O)Cc2cc(NS(C)(=O)=O)ccc2O[C@@H]1CN(C)Cc1ccccc1	.	1	0	-1
CCCNC(=O)N1C[C@H](C)[C@@H](OC)CN(C)C(=O)c2cc(NC(=O)CCC)ccc2OC[C@@H]1C	.	-10	0	3
Cc1ccc(CNC(=O)COC(=O)c2ccc(S(=O)(=O)N(C)C)cc2)cc1	-7	-3	1	8.1*
C[C@@H]1CN([C@@H](C)CO)C(=O)c2cc(NC(=O)CCC(F)(F)F)ccc2O[C@H]1CN(C)C(=O)Nc1ccc(C(F)(F)F)cc1	.	6	0	0
Cc1ccc(SCCN)cc1C	3	-6	43*	0
Oc1ccc(N2CCN(c3nc(-c4cccs4)nc4ccccc34)CC2)cc1	-17	-5	0	1
COc1ccc(C(=O)Nc2ccc3c(c2)C(=O)N(C)C[C@@H](OC)[C@H](C)CN(C(C)=O)[C@H](C)CO3)cc1	.	14	-1	0
CCOC(=O)N1CCN(C(=O)C2CCN(S(=O)(=O)c3cc(OC)ccc3OC)CC2)CC1	-2	3	43*	0
c1cc(CNCC2CCCO2)ccn1 (configuration not stated)	-4	3	43*	-2
O=C(Nc1ccccc1F)c1nc[nH]c1C(=O)NCc1ccccc1	.	2	0	-1
c1ccc(-n2cc(CN3CCC(N4CCOCC4)CC3)c(-c3ccc4c(c3)OCO4)n2)cc1	2	-3	0	-3
CCC(=O)N(C)C[C@@H]1Oc2ncc(C#CCC(C)C)cc2C(=O)N([C@H](C)CO)C[C@@H]1C	.	2	0	-2
CO[C@@H]1CN(C)C(=O)c2ccc(NC(=O)CC(F)(F)F)cc2OC[C@H](C)N(C(=O)C2CC2)C[C@H]1C	.	-37	.	-1
CCC(C)C(=O)Nc1nnc(SCC(=O)Nc2ccccc2F)s1 (configuration not stated)	-4	-6	44*	2
O=C(C[C@@H]1CC[C@@H](NC(=O)C2CC2)[C@@H](CO)O1)NCCCN1CCOCC1	.	-9	0	-1
c1ccc(-c2noc(CCC3CCCC3)n2)cc1	-2	0	0	-2
COc1cccc(C(=O)Nc2ccc3c(c2)OC[C@@H](C)N(CCc2ccccc2)C[C@H](C)[C@@H](OC)CN(C)C3=O)c1	.	-6	-1	2
CCCOc1ccc(-c2c(C(=O)N/N=C/c3ccsc3)nnn2-c2nonc2N)cc1	20*	-2	0	-4
COc1ccc(NC(=O)CNC(=O)Cn2c(C)cc3ccccc3c2=O)c(OC)c1	1	-3	43*	1
Cn1cccc1C(=O)C(=O)Nc1ccccc1C(F)(F)F	-4	-5	43*	-2
O=C(Nc1nc2nc(-c3ccccc3)cc(-c3ccccc3)n2n1)c1ccco1	68*	.	.	.
C#CCNC(=O)C1=C[C@@H](c2ccccc2)C[C@@H](OCCCCO)O1	-5	-10	1.7*!	0

High-throughput results: PubChem, Broad Institute
